Screening results as filed in PubChem BioAssay.
CHRM5 antagonist: blocks acetylcholine activation of human M5 receptor; inhibition, % at 3 µM; CHO-hM5 cells, Fluo-8 calcium fluorescence, ACh EC80; actives 0.59% (n = 360,000); AID 624040;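 active means inhibition above a per-plate cutoff, the mean of that plate's test compounds plus 3 SD, cut at about 27% in these data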;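 further: 0% = acetylcholine EC80 with DMSO and 100% = DMSO without agonist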
Target sequence (P08912 whole entry, looked up): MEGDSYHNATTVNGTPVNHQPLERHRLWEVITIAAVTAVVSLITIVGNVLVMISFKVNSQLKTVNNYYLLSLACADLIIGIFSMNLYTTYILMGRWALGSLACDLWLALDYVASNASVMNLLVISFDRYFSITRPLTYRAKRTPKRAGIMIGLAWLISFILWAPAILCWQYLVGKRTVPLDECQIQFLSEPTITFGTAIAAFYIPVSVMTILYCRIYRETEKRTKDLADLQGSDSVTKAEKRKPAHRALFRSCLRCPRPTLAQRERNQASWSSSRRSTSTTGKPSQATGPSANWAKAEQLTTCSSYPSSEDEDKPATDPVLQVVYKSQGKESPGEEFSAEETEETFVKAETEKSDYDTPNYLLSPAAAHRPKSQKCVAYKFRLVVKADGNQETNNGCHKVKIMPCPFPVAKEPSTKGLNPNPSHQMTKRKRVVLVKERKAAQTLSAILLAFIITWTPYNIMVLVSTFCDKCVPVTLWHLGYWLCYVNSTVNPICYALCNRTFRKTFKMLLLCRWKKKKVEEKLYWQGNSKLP
M5 PAM: CHRM5 positive allosteric modulation | P08912 | CHO-K1 hM5, Fluo-8 calcium, ACh EC20 PAM; 0% = ACh EC20, 100% = ACh EC100 | activation, % at 3 µM | actives 0.3% (n = 360,000) | AID 624038;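 active means activation above the run cutoff, the mean activation of all test compounds plus 3 SD, cut at about 18% in these data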
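System: CHO-K1 cell line with stable human muscarinic M5 receptor expression | Also added: EC20 acetylcholine as agonist stimulus | Compound: One concentration, 3 µM final (nominal) | Timing: Fluo-8 loading 80 min at 37 °C plus 30 min room temperature | Measured by: Fluo-8 calcium dye fluorescence, kinetic read | Read-out basis: % activation, ACh-normalized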
M4 PAM: potentiates acetylcholine response at human M4 receptor; activation, % at 3 µM; CHO-K1 hM4/Gqi5, Fluo-8 calcium fluorescence, ACh EC20; 0% = ACh EC20, 100% = maximal ACh; actives 0.4% (n = 360,000);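 active means activation above its plate's cutoff, the mean activation of sample wells plus 3 SD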
CHRM4 agonist: agonists of human muscarinic M4 receptor (CHRM4); actives 0.14% (n = 360,000); activation, % at 3 µM; CHO-K1 hM4/Gqi5, Fluo-8 calcium fluorescence; vehicle 0%, full acetylcholine response 100%; AID 624127;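 active means activation above the run mean over all test wells plus 3 SD, cut at about 32% in these data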;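 further: peak over basal fluorescence ratio per well then scaled between controls; 0% = DMSO wells and 100% = acetylcholine at EC100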
M5 ag: CHRM5 agonism in calcium assay | P08912 | CHO-K1 hM5 cells, Fluo-8 calcium fluorescence; 0% DMSO wells, 100% maximal acetylcholine response | activation, % at 3 µM | actives 0.19% (n = 360,000);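 active means activation above the run's mean over test compounds plus 3 SD, cut at about 23% in these data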;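 further: signal is peak over basal fluorescence ratio across the kinetic read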
CHRM4 antagonist: CHRM4 antagonism in calcium assay; AID 624125; inhibition, % at 3 µM; actives 0.73% (n = 360,000); CHO-hM4 cells, ACh EC80, Fluo-8 calcium fluorescence;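 active means inhibition above its plate's cutoff, the mean inhibition of sample wells plus 3 SD, cut at about 27% in these data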;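 further: 0% = acetylcholine EC80 with DMSO and 100% = DMSO without agonist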
Numbers without * were called inactive. The list is not random: actives were taken first. Their share in the collection is about 1.8%.

SMILES	CHRM5 antagonist	M5 PAM	M4 PAM	CHRM4 agonist	M5 ag	CHRM4 antagonist
O=C(Nc1ccc(O)c(-c2nc3ccccc3s2)c1)C1=COCCO1	23	-20	-41	2	-4	79*
Cc1ccc(C(C)C)cc1NC(=O)Nc1ccc([N+](=O)[O-])cc1	28*	-16	-14	19	7	20
COc1ccc(C(=O)OCC(=O)NC(=O)Nc2ccccc2F)c(OC)c1	14	-8	21*	0	1	9
C(=C\c1ccccc1)/CN1CCN(C(c2ccnc3ccccc23)c2nnnn2C2CCCC2)CC1 (configuration not stated)	86*	-22	-15	1	-8	31*
CCCc1nn(-c2cc(Cl)ccc2OC)c2c1C(=O)CC(C)(C)C2	-1	1	-2	-3	-5	4
CSCCC(NS(=O)(=O)c1ccccc1F)C(=O)NCc1ccncc1 (configuration not stated)	-4	-3	-6	1	-9	-3
Cc1ccc(C2N3CC4([N+](=O)[O-])CN2CC([N+](=O)[O-])(C3)C4(C)C)cc1 (configuration not stated)	15	-6	3	1	-1	-12
COc1ccc(CN2CCN(CCc3ccccc3)C(CCO)C2)c(Cl)c1OC (configuration not stated)	3	4	-4	2	-8	13
NC(=O)c1ccc[n+](CC(=O)c2cccc([N+](=O)[O-])c2)c1	-2	2	1	3	-6	2
Cc1ccc(NC(=O)CCN2CC(C)OC(C)C2)cc1C (configuration not stated)	5	7	-5	0	3	8
Cc1ccc(Cn2c(C(C)Nc3nc(-c4ccc(C)cc4)cs3)nc3cc(Cl)c(Cl)cc32)cc1 (configuration not stated)	3	-5	-2	1	3	12
COCCOc1ccc(C(F)(F)F)cc1NC(=O)c1ccccc1	1	-5	12	0	1	-2
COCCNc1oc(COc2cccc(C)c2)nc1C#N	8	24*	4	0	-3	-10
O=C(CCNC(=O)C1CCN(S(=O)(=O)c2ccc(F)cc2)CC1)Nc1ccccc1	-8	10	0	2	-1	-3
CNc1cc(-c2cc(OC)ccc2OC)ncn1	1	0	-12	-1	0	73*
CN1CCN(NC(=O)Nc2cc(Cl)cc(Cl)c2)CC1	44*	-10	-4	12	-3	11
CCN(CC)CC#CCC(O)(c1ccccc1)C1CCCCC1 (configuration not stated)	72*	-18	-25	2	-10	76*
CCN(CC)c1ccc(/C=C2\C(=O)c3ccc(C(=O)O)cc3C2=O)cc1	25	-21	-11	20	32*	32*
CSc1ccc(Cn2nnc(C(=O)NCc3ccccc3)c2N)cc1	9	-4	-3	61*	42*	-8
O=c1[nH]c2ccccc2c2ccc(Cl)cc12	12	-1	1	0	-3	-12
Cc1c(C)c2ccc(O)c(CN3CCCC3)c2oc1=O	2	4	8	0	-4	1
CSc1ccc(CN(C)CC(=O)Nc2cccc(Br)c2)cc1	12	-10	-5	6	1	-1
CC[N+]1(CC(O)COC2CC(C)CC(C)(C)C2)CCOCC1 (configuration not stated)	7	-6	-33	0	-18	29*
O=c1c2cc(NC(=S)N3CCCC3)ccc2nc2n1CCCCC2	21	-21	-15	17	-1	1
CC(C)(C)OC(=O)N1Cc2ccccc2C[C@H]1C(=O)NCC(=O)Nc1ccc2c(c1)OCCO2	5	-6	-3	1	-3	5
COc1ccc(Nc2nc(N3CCCC3)c3ccccc3n2)cc1	6	-4	1	5	-2	6
COc1ccc(OC)c(-c2c3cc(O)c(=O)cc-3oc3cc(O)c(O)cc23)c1	12	-13	-17	60*	55*	13
CC(C)CCN1CCN(Cc2cccc(-n3cccn3)c2)CC1CCO (configuration not stated)	4	-1	-25	0	-8	2
CN1CCN(C(=O)/C(=C/c2ccccc2)c2ccccc2)CC1	28*	-18	-33	1	-12	53*
